Experiments:
[1] = biological target: Estrogen receptor (Bos taurus) (UniProt Q9XSB5+P49884); experiment: Relative binding affinity for calf uterine estrogen receptor compared to 17-beta-estradiol (E2); type: protein assay
Method in brief: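 Competitive binding in calf uterine cytosol (final protein 3 mg/mL) in Tris-EDTA-NaN3 buffer, pH 7.5. 5 nM [3H]17β-estradiol plus competitor at 10^-9 to 10^-5 M, 18 h at 4 °C. Free ligand removed with dextran-coated charcoal (90 min, 4 °C). Nonspecific binding from 4 μM estradiol. RBA = ratio of estradiol to test molar concentrations giving 50% displacement × 100.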

MDA-MB-231 [2] = experiment: Inhibition of hormone-independent MDA-MB 231 mammary tumor cell proliferation at 1*10e-5 M; type: functional, Homo sapiens
Method in brief: (§1)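 MDA-MB 231 cells were grown in McCoy 5a medium with 10% NCS and were pre-grown 3 d in microplates before drug medium was added (controls 0.1% DMF). After 2 days of incubation, wells were fixed with 1% glutaraldehyde, stained with 0.02% crystal violet, and read by optical density. T/C (%) was corrected for initial density (vinblastine 10^-7 M). 16 replicates ± SD.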

MDA-MB-231 [3] = experiment: Inhibition of hormone-independent MDA-MB 231 mammary tumor cell proliferation at 1*10e-6 M; type: functional, Homo sapiens; method in brief: as §1
MDA-MB-231 [4] = experiment: Inhibition of hormone-independent MDA-MB 231 mammary tumor cell proliferation at 1*10e-7 M; type: functional, Homo sapiens; method in brief: as §1
MDA-MB-231 [5] = experiment: Inhibition of hormone-independent MDA-MB 231 mammary tumor cell proliferation at 5*10e-6 M; type: functional, Homo sapiens; method in brief: as §1
MCF7 [6] = experiment: Inhibition of hormone-sensitive MCF-7 mammary tumor cell proliferation at 1*10e-5 M; type: functional, Homo sapiens
Method in brief: (§2)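 MCF-7 cells were grown in modified improved MEM with 10% newborn calf serum at 37 °C and 5% CO2, plated in 96-well plates for 3 d, then given drug medium (controls 0.1% DMF). After 3 days, cells were glutaraldehyde-fixed and crystal violet-stained; T/C = test/control optical density, corrected for initial density (vinblastine 10^-7 M). 16 replicates ± SD.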

MCF7 [7] = experiment: Inhibition of hormone-sensitive MCF-7 mammary tumor cell proliferation at 1*10e-6 M; type: functional, Homo sapiens; method in brief: as §2
MCF7 [8] = experiment: Inhibition of hormone-sensitive MCF-7 mammary tumor cell proliferation at 1*10e-7 M; type: functional, Homo sapiens; method in brief: as §2
MCF7 [9] = experiment: Inhibition of hormone-sensitive MCF-7 mammary tumor cell proliferation at 5*10e-6 M; type: functional, Homo sapiens; method in brief: as §2
[10] = biological target: T1, Estrogen receptor (Mus musculus) (UniProt O08537+P19785); experiment: Percent inhibition of estrone-stimulated uterotrophic effect in mice at 250 ug dose; type: functional
Method in brief: (§3)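 Antiuterotrophic test in immature female NMRI mice (20 days old). Estrone 0.4 μg was co-injected with the compound in olive oil, sc daily for three days. Uterine dry weight per body weight was read 24 h after the last dose. Inhibition (%) = 100 − [(W_S,T − W_V)/(W_S − W_V) × 100], where W_V is the vehicle control.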

[11] = biological target: T1, Estrogen receptor (Mus musculus); experiment: Percent inhibition of estrone-stimulated uterotrophic effect in mice at 50 ug dose; type: functional; method in brief: as §3
[12] = biological target: T1, Estrogen receptor (Mus musculus); experiment: Percent inhibition of estrone-stimulated uterotrophic effect in mice at 10 ug dose; type: functional; method in brief: as §3
[13] = biological target: T1, Estrogen receptor (Mus musculus); experiment: Percent inhibition of estrone-stimulated uterotrophic effect in mice at 2 ug dose; type: functional; method in brief: as §3
[14] = biological target: T1, Estrogen receptor (Mus musculus); experiment: Anti-uterotrophic effect in mice as uterine weight(mg) relative to body weight(g) at 10 ug dose; type: functional
Method in brief: (§4)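 Immature female NMRI mice, 20 days old, groups of six to ten; compound plus standard estrone 0.4 μg in olive oil (100 μL/animal) given sc on three consecutive days. Killed 24 h after last injection; uteri fixed in Bouin solution 2 h, dried at 100 °C for 18 h, weighed. Relative weight = uterine dry weight (mg)/body weight (g) × 100; mean of 6 animals ± SD.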

[15] = biological target: T1, Estrogen receptor (Mus musculus); experiment: Anti-uterotrophic effect in mice as uterine weight(mg) relative to body weight(g) at 2 ug dose; type: functional; method in brief: as §4
[16] = biological target: T1, Estrogen receptor (Mus musculus); experiment: Anti-uterotrophic effect in mice as uterine weight(mg) relative to body weight(g) at 250 ug dose; type: functional; method in brief: as §4
[17] = biological target: T1, Estrogen receptor (Mus musculus); experiment: Uterotrophic effect in mice as uterine weight(mg) relative to body weight(g) at 10 ug dose; type: functional, tissue-based
Method in brief: (§5)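 Uterotrophic test: 20-day-old immature female NMRI mice, six to ten per group, received compound alone in olive oil (100 μL/animal) sc on three consecutive days; controls received vehicle. After 24 h, uteri were Bouin-fixed 2 h and dried 18 h at 100 °C. Uterine dry weight (mg)/body weight (g) × 100; mean of 6 ± SD.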

[18] = biological target: T1, Estrogen receptor (Mus musculus); experiment: Uterotrophic effect in mice as uterine weight(mg) relative to body weight(g) at 2 ug dose; type: functional, tissue-based; method in brief: as §5
[19] = biological target: T1, Estrogen receptor (Mus musculus); experiment: Uterotrophic effect in mice as uterine weight(mg) relative to body weight(g) at 250 ug dose; type: functional, tissue-based; method in brief: as §5
[20] = biological target: T1, Estrogen receptor (Mus musculus); experiment: Uterotrophic effect in mice as uterine weight(mg) relative to body weight(g) at 50 ug dose; type: functional, tissue-based; method in brief: as §5
[21] = biological target: T1, Estrogen receptor (Mus musculus); experiment: Anti-uterotrophic effect in mice as uterine weight(mg) relative to body weight(g) at 50 ug dose; type: functional; method in brief: as §4

T1 sequence (O08537 whole entry, looked up): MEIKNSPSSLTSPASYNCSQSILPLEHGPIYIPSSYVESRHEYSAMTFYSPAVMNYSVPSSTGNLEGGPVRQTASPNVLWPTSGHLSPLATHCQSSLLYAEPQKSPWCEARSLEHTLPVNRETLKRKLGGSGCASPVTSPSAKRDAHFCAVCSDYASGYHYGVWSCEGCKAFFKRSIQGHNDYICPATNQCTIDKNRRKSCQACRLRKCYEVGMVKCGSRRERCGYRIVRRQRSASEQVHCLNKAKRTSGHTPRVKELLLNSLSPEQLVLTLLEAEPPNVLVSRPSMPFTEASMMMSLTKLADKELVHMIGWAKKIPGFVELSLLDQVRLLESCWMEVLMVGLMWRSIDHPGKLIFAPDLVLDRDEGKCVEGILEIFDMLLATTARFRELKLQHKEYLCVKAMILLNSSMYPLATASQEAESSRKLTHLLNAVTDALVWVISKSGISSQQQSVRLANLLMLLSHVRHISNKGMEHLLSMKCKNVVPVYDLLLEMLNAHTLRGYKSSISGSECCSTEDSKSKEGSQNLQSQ
T1 sequence (P19785 whole entry, looked up): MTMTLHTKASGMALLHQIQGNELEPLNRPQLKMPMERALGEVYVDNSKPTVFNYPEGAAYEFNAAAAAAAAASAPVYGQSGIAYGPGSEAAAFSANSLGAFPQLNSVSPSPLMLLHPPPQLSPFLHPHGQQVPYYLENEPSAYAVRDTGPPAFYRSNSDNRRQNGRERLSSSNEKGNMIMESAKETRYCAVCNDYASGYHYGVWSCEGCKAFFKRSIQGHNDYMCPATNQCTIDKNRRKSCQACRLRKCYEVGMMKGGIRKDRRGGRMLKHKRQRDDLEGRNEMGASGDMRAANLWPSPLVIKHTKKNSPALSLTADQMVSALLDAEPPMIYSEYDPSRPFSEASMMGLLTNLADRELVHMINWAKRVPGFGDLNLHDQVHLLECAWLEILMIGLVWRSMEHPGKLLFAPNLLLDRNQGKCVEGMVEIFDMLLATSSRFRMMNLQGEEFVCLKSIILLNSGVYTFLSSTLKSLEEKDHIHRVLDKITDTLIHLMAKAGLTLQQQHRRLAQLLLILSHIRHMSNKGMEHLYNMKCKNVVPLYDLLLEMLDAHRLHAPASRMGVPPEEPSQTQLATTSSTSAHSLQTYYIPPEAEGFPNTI

With CCCCC1Cc2cc(OC(C)=O)ccc2-c2c(C=O)c3ccc(OC(C)=O)cc3n21 (stereo unspecified) the relative binding affinity (RBA) [1] was 0.7, the T/C (MDA-MB-231 [2]) was 16% and the T/C (MDA-MB-231 [3]) was 30%. The T/C (MDA-MB-231 [4]) was 104%, the T/C (MDA-MB-231 [5]) was 24% and the T/C (MCF7 [6]) was 0%. The T/C (MCF7 [7]) was 0%, the T/C (MCF7 [8]) was 66% and the T/C (MCF7 [9]) was 0%. For the same molecule, the inhibition [10] was 19%, the inhibition [11] was 8% and the inhibition [12] was 20%. It also gave an inhibition [13] of 6%, a Relative uterus weight [14] of 46.7 and a Relative uterus weight [15] of 52.8. For the same molecule, the Relative uterus weight [16] was 47.5, the Relative uterus weight [17] was 13.7 and the Relative uterus weight [18] was 16.7. The Relative uterus weight [19] was 10.6, the Relative uterus weight [20] was 12.3 and the Relative uterus weight [21] was 51.8.
For CCC1Cc2cc(OC(C)=O)ccc2-c2c(C=O)c3cc(OC(C)=O)ccc3n21 (stereo unspecified), the relative binding affinity (RBA) [1] was 3.3, the T/C (MDA-MB-231 [2]) was 52% and the T/C (MDA-MB-231 [3]) was 111%. It also gave a T/C (MDA-MB-231 [4]) of 106%, a T/C (MDA-MB-231 [5]) of 86% and a T/C (MCF7 [6]) of 12%. For the same molecule, the T/C (MCF7 [7]) was 91%, the T/C (MCF7 [8]) was 85% and the T/C (MCF7 [9]) was 43%. For the same molecule, the inhibition [10] was 80%, the inhibition [11] was 74% and the inhibition [12] was 22%. For the same molecule, the inhibition [13] was 25%, the Relative uterus weight [14] was 46.1 and the Relative uterus weight [15] was 45.3. It also gave a Relative uterus weight [16] of 24.6, a Relative uterus weight [17] of 17.2 and a Relative uterus weight [18] of 18.2. For the same molecule, the Relative uterus weight [19] was 41.8, the Relative uterus weight [20] was 20.5 and the Relative uterus weight [21] was 27.
With CCCCC1Cc2cc(OC(C)=O)ccc2-c2c(C=O)c3cc(OC(C)=O)ccc3n21 (stereo unspecified) the relative binding affinity (RBA) [1] was 2.1, the T/C (MDA-MB-231 [2]) was 12% and the T/C (MDA-MB-231 [3]) was 73%. It also gave a T/C (MDA-MB-231 [4]) of 116%, a T/C (MDA-MB-231 [5]) of 12% and a T/C (MCF7 [6]) of 0%. The T/C (MCF7 [7]) was 12%, the T/C (MCF7 [8]) was 81% and the T/C (MCF7 [9]) was 0%. The inhibition [10] was 50%, the inhibition [11] was 18% and the inhibition [12] was 17%. It also gave an inhibition [13] of 20%, a Relative uterus weight [14] of 48.2 and a Relative uterus weight [15] of 46.7. It also gave a Relative uterus weight [16] of 34.3, a Relative uterus weight [17] of 18.6 and a Relative uterus weight [18] of 20.2. It also gave a Relative uterus weight [19] of 25.5, a Relative uterus weight [20] of 9.1 and a Relative uterus weight [21] of 47.8.
CC(=O)Oc1ccc2c(c1)CC(C)n1c-2c(C=O)c2cc(OC(C)=O)ccc21 (stereo unspecified) gave a relative binding affinity (RBA) [1] of 3.9, a T/C (MDA-MB-231 [2]) of 61% and a T/C (MDA-MB-231 [3]) of 104%. It also gave a T/C (MDA-MB-231 [4]) of 109%, a T/C (MDA-MB-231 [5]) of 94% and a T/C (MCF7 [6]) of 23%. The T/C (MCF7 [7]) was 94%, the T/C (MCF7 [8]) was 93% and the T/C (MCF7 [9]) was 54%. The inhibition [10] was 32%, the inhibition [11] was 49% and the inhibition [12] was 36%. For the same molecule, the inhibition [13] was 0%, the Relative uterus weight [14] was 42.8 and the Relative uterus weight [15] was 60.5. The Relative uterus weight [16] was 44.4, the Relative uterus weight [17] was 18.2 and the Relative uterus weight [18] was 14.8. It also gave a Relative uterus weight [19] of 43.2, a Relative uterus weight [20] of 24.6 and a Relative uterus weight [21] of 36.5.
Molecule CCCCCC1Cc2cc(OC(C)=O)ccc2-c2c(C=O)c3cc(OC(C)=O)ccc3n21 (stereo unspecified) has a relative binding affinity (RBA) [1] of 1.9, a T/C (MDA-MB-231 [2]) of 47% and a T/C (MDA-MB-231 [3]) of 100%. For the same molecule, the T/C (MDA-MB-231 [4]) was 105%, the T/C (MDA-MB-231 [5]) was 80% and the T/C (MCF7 [6]) was 37%. For the same molecule, the T/C (MCF7 [7]) was 94%, the T/C (MCF7 [8]) was 102% and the T/C (MCF7 [9]) was 77%. For the same molecule, the inhibition [10] was 8%, the inhibition [11] was 24% and the inhibition [12] was 14%. It also gave an inhibition [13] of 0%, a Relative uterus weight [14] of 51 and a Relative uterus weight [15] of 57.3. The Relative uterus weight [16] was 53.8, the Relative uterus weight [17] was 16 and the Relative uterus weight [18] was 17.9. For the same molecule, the Relative uterus weight [19] was 22.5, the Relative uterus weight [20] was 20.2 and the Relative uterus weight [21] was 47.1.
CCCCCC1Cc2cc(OC(C)=O)ccc2-c2c(C=O)c3ccc(OC(C)=O)cc3n21 (stereo unspecified) was tested, and the relative binding affinity (RBA) [1] was 0.6, the T/C (MDA-MB-231 [2]) was 27% and the T/C (MDA-MB-231 [3]) was 105%. The T/C (MDA-MB-231 [4]) was 118%, the T/C (MDA-MB-231 [5]) was 70% and the T/C (MCF7 [6]) was 0%. It also gave a T/C (MCF7 [7]) of 90%, a T/C (MCF7 [8]) of 101% and a T/C (MCF7 [9]) of 0%. For the same molecule, the inhibition [10] was 38%, the inhibition [11] was 52% and the inhibition [12] was 25%. The inhibition [13] was 19%, the Relative uterus weight [14] was 46.4 and the Relative uterus weight [15] was 49. The Relative uterus weight [16] was 41.2, the Relative uterus weight [17] was 16.6 and the Relative uterus weight [18] was 16.4. The Relative uterus weight [19] was 19.5, the Relative uterus weight [20] was 15.8 and the Relative uterus weight [21] was 35.6.
